Test results: ChEMBL document CHEMBL1795341, “Efficient synthesis, structural characterization and anti-microbial activity of chiral aryl boronate esters of 1,2-O-isopropylidene-α-D-xylofuranose” (2011)
Values after ≈ are worked out from the molar mass of the structure shown.

Tests used:
Assay type in all cases: functional
Candida albicans [1] = assay: Antifungal activity against Candida albicans MTCC 227 at 100 ug after 48 hrs by agar well diffusion method; details: MTCC 227, 48 h, read-out: DIZ
Summary of the method: (§1)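 Agar well diffusion on potato dextrose agar; 0.5 ml week-old culture spread over solidified plates, 6 mm wells bored. Compounds dissolved in DMSO at different concentrations and added to wells, with controls. Incubated 27 °C for 48 h; inhibition zone diameter measured in mm; three to four replicates per treatment.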

Aspergillus niger [2] = assay: Antifungal activity against Aspergillus niger MTCC 282 at 100 ug after 48 hrs by agar well diffusion method; details: MTCC 282, 48 h, read-out: DIZ; summary of the method: as §1
Aspergillus niger [3] = assay: Antifungal activity against Aspergillus niger MTCC 282 at 150 ug after 48 hrs by agar well diffusion method; details: MTCC 282, 48 h, read-out: DIZ; summary of the method: as §1
Diutina rugosa [4] = assay: Antifungal activity against Candida rugosa NCIM 3462 at 100 ug after 48 hrs by agar well diffusion method; details: NCIM 3462, 48 h, read-out: DIZ; summary of the method: as §1
Bacillus subtilis = assay: Antibacterial activity against Bacillus subtilis MTCC 441 by broth microdilution method
Diutina rugosa [5] = assay: Antifungal activity against Candida rugosa NCIM 3462 at 150 ug after 48 hrs by agar well diffusion method; details: NCIM 3462, 48 h, read-out: DIZ; summary of the method: as §1
Saccharomyces cerevisiae [6] = assay: Antifungal activity against Saccharomyces cerevisiae MTCC 36 at 100 ug after 48 hrs by agar well diffusion method; details: MTCC 36, 48 h, read-out: DIZ; summary of the method: as §1
Staphylococcus aureus = assay: Antibacterial activity against Staphylococcus aureus MTCC 96 by broth microdilution method
[7] = tested on: Staphylococcus epidermidis; assay: Antibacterial activity against Staphylococcus epidermidis MTCC 2639 by broth microdilution method
Klebsiella pneumoniae = assay: Antibacterial activity against Klebsiella pneumoniae MTCC 618 by broth microdilution method
Candida albicans [8] = assay: Antifungal activity against Candida albicans MTCC 227 at 150 ug after 48 hrs by agar well diffusion method; details: MTCC 227, 48 h, read-out: DIZ; summary of the method: as §1
Pseudomonas aeruginosa = assay: Antibacterial activity against Pseudomonas aeruginosa MTCC 741 by broth microdilution method
Escherichia coli = assay: Antibacterial activity against Escherichia coli MTCC 443 by broth microdilution method
Saccharomyces cerevisiae [9] = assay: Antifungal activity against Saccharomyces cerevisiae MTCC 36 at 150 ug after 48 hrs by agar well diffusion method; details: MTCC 36, 48 h, read-out: DIZ; summary of the method: as §1

| MIC (Bacillus subtilis) [µg/mL] | MIC (Staphylococcus aureus) [µg/mL] | MIC [7] [µg/mL] | MIC (Klebsiella pneumoniae) [µg/mL] | MIC (Pseudomonas aeruginosa) [µg/mL] | MIC (Escherichia coli) [µg/mL] | Compound | zone of inhibition at 100 µg/disc (Candida albicans [1]) [mm] | zone of inhibition at 100 µg/disc (Aspergillus niger [2]) [mm] | zone of inhibition at 150 µg/disc (Aspergillus niger [3]) [mm] | zone of inhibition at 100 µg/disc (Diutina rugosa [4]) [mm] | zone of inhibition at 150 µg/disc (Diutina rugosa [5]) [mm] | zone of inhibition at 100 µg/disc (Saccharomyces cerevisiae [6]) [mm] | zone of inhibition at 150 µg/disc (Candida albicans [8]) [mm] | zone of inhibition at 150 µg/disc (Saccharomyces cerevisiae [9]) [mm] |
| --- | --- | --- | --- | --- | --- | --- | --- | --- | --- | --- | --- | --- | --- | --- |
| 75 (≈ 248 µM) | 75 (≈ 248 µM) | 75 (≈ 248 µM) | 150 (≈ 496 µM) | 37.5 (≈ 124 µM) | 150 (≈ 496 µM) | C=Cc1ccc(B2OC[C@H]3O[C@@H]4OC(C)(C)O[C@@H]4[C@H]3O2)cc1 | 6 | 9 | 14 | 0 | 0 | 6 | 9 | 8 |
| 2.34 (≈ 7.29 µM) | 4.68 (≈ 14.6 µM) | 9.38 (≈ 29.2 µM) | 4.68 (≈ 14.6 µM) | 18.8 (≈ 58.4 µM) | 9.38 (≈ 29.2 µM) | CC1(C)O[C@H]2O[C@@H]3COB(c4cccc([N+](=O)[O-])c4)O[C@@H]3[C@H]2O1 | 13 | 14 | 18 | 16 | 20 | 11 | 18 | 16 |
| 37.5 (≈ 136 µM) | 75 (≈ 272 µM) | 18.8 (≈ 67.9 µM) | 75 (≈ 272 µM) | 37.5 (≈ 136 µM) | 18.8 (≈ 67.9 µM) | CC1(C)O[C@H]2O[C@@H]3COB(c4ccccc4)O[C@@H]3[C@H]2O1 | 0 | 8 | 12 | 0 | 0 | 0 | 6 | 0 |
| 150 (≈ 460 µM) | 150 (≈ 460 µM) | 75 (≈ 230 µM) | 150 (≈ 460 µM) | 150 (≈ 460 µM) | 150 (≈ 460 µM) | CC1(C)O[C@H]2O[C@@H]3COB(c4ccc5ccccc5c4)O[C@@H]3[C@H]2O1 | 6 | 0 | 4 | 13 | 16 | 7 | 9 | 11 |
| 18.8 (≈ 61.7 µM) | 9.38 (≈ 30.8 µM) | 18.8 (≈ 61.7 µM) | 4.68 (≈ 15.4 µM) | 37.5 (≈ 123 µM) | 4.68 (≈ 15.4 µM) | CC1(C)O[C@H]2O[C@@H]3COB(c4ccc(C=O)cc4)O[C@@H]3[C@H]2O1 | 12 | 6 | 8 | 13 | 17 | 14 | 14 | 19 |
| 150 (≈ 490 µM) | 150 (≈ 490 µM) | 150 (≈ 490 µM) | 75 (≈ 245 µM) | 150 (≈ 490 µM) | 150 (≈ 490 µM) | COc1ccc(B2OC[C@H]3O[C@@H]4OC(C)(C)O[C@@H]4[C@H]3O2)cc1 | 0 | 0 | 0 | 7 | 10 | 0 | 0 | 0 |

The next lines start with the compound.

| Compound | MIC (Bacillus subtilis) [µg/mL] | MIC (Staphylococcus aureus) [µg/mL] | MIC [7] [µg/mL] | MIC (Klebsiella pneumoniae) [µg/mL] | MIC (Pseudomonas aeruginosa) [µg/mL] | MIC (Escherichia coli) [µg/mL] | zone of inhibition at 100 µg/disc (Candida albicans [1]) [mm] | zone of inhibition at 100 µg/disc (Aspergillus niger [2]) [mm] | zone of inhibition at 150 µg/disc (Aspergillus niger [3]) [mm] | zone of inhibition at 100 µg/disc (Diutina rugosa [4]) [mm] | zone of inhibition at 150 µg/disc (Diutina rugosa [5]) [mm] | zone of inhibition at 100 µg/disc (Saccharomyces cerevisiae [6]) [mm] | zone of inhibition at 150 µg/disc (Candida albicans [8]) [mm] | zone of inhibition at 150 µg/disc (Saccharomyces cerevisiae [9]) [mm] |
| --- | --- | --- | --- | --- | --- | --- | --- | --- | --- | --- | --- | --- | --- | --- |
| CC1(C)O[C@H]2O[C@@H]3COB(c4ccc(F)cc4)O[C@@H]3[C@H]2O1 | 75 (≈ 255 µM) | 18.8 (≈ 63.8 µM) | 75 (≈ 255 µM) | 37.5 (≈ 128 µM) | 75 (≈ 255 µM) | 37.5 (≈ 128 µM) | 6 | 0 | 6 | 11 | 14 | 7 | 8 | 10 |
| CN[C@@H]1[C@H](O[C@H]2[C@H](O[C@H]3[C@H](O)[C@@H](O)[C@H](N=C(N)N)[C@@H](O)[C@@H]3N=C(N)N)O[C@@H](C)[C@]2(O)C=O)O[C@@H](CO)[C@H](O)[C@H]1O [STREPTOMYCIN] | 6.25 (≈ 10.7 µM) | 6.25 (≈ 10.7 µM) | 3.12 (≈ 5.37 µM) | 3.12 (≈ 5.37 µM) | 1.56 (≈ 2.69 µM) | 6.25 (≈ 10.7 µM) | – | – | – | – | – | – | – | – |
| CC1(C)O[C@H]2O[C@@H]3COB(c4ccsc4)O[C@@H]3[C@H]2O1 | 75 (≈ 266 µM) | 37.5 (≈ 133 µM) | 18.8 (≈ 66.5 µM) | 75 (≈ 266 µM) | 18.8 (≈ 66.5 µM) | 4.68 (≈ 16.6 µM) | 0 | 12 | 16 | 14 | 20 | 10 | 7 | 14 |
| C[C@@H]1[C@H](O)[C@@H](C)/C=C/C=C/C=C/C=C/C=C/C=C/C=C/[C@H](O[C@@H]2O[C@H](C)[C@@H](O)[C@H](N)[C@@H]2O)C[C@@H]2O[C@](O)(C[C@@H](O)C[C@@H](O)[C@H](O)CC[C@@H](O)C[C@@H](O)CC(=O)O[C@H]1C)C[C@H](O)[C@H]2C(=O)O [AMPHOTERICIN B] | – | – | – | – | – | – | 23.5 | 25 | – | 21 | – | 22 | – | – |
| CC1(C)S[C@@H]2[C@H](NC(=O)Cc3ccccc3)C(=O)N2[C@H]1C(=O)O [PENICILLIN G] | 1.56 (≈ 4.67 µM) | 1.56 (≈ 4.67 µM) | 3.12 (≈ 9.35 µM) | 6.25 (≈ 18.7 µM) | 12.5 (≈ 37.4 µM) | 12.5 (≈ 37.4 µM) | – | – | – | – | – | – | – | – |
| Cc1ccc(B2OC[C@H]3O[C@@H]4OC(C)(C)O[C@@H]4[C@H]3O2)cc1 | 150 (≈ 517 µM) | 150 (≈ 517 µM) | 150 (≈ 517 µM) | 150 (≈ 517 µM) | 150 (≈ 517 µM) | 150 (≈ 517 µM) | 0 | 0 | 0 | 0 | 6 | 0 | 0 | 0 |
| CC1(C)O[C@H]2O[C@@H]3COB(c4cccs4)O[C@@H]3[C@H]2O1 | 75 (≈ 266 µM) | 150 (≈ 532 µM) | 37.5 (≈ 133 µM) | 150 (≈ 532 µM) | 75 (≈ 266 µM) | 150 (≈ 532 µM) | 0 | 9 | 11 | 9 | 13 | 12 | 6 | 17 |
